Measured values reported in PubChem BioAssay.
Calls of active or inactive are those of the source.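 The calls were made as follows, unless noted: active = potentiation averaged over duplicate wells exceeding buffer-only control mean by more than 3 SD; inactive = the rest.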

system: not listed separately; experiment: nonspecific flux increase, KCNQ1-free cells – parental CHO cells, counter-screen for KCNQ1 potentiator project (AID 493006;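 active = duplicate-averaged activation above buffer control mean plus 5 SD of those controls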;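 as to activation: fluorescence ratio of max minus min over baseline after K+ and Tl+ depolarization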); settings: parental CHO-K1 cells, FluxOR thallium flux, at 10 µM; stronger effect = higher value
Summary of the method: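 Benchmarks – buffer and R-L3 controls · Assay system – untransfected host CHO-K1 cells with FluxOR thallium dye · Measure – fluorescence change ratio scaled 0% buffer, 100% R-L3 · Technique – kinetic thallium-flux fluorescence · Timing – overnight 37 °C plating, 90 min RT dye, 20 min compound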

Structure (SMILES) | activation | outcome
CC(C)c1ccc(NC(=O)C2CC(=O)N=C(N)S2)cc1 (stereo not given) | 164% (active) | 
O=C(NC(=S)Nc1nc2ccccc2s1)c1ccco1 | 183% (active) | 
Cc1ccc(C2=CSC3=NS(=O)(=O)CCN23)cc1 |  | inactive
Cc1cc(Cl)ccc1OCC(=O)NNC(=O)C1CCCO1 (stereo not given) |  | inactive
Cc1cccc(C(=O)NC(=S)N(C)C2CCCCC2)c1 | 268% (active) | 
COc1ccc(NC(=O)/C(=C/c2ccc(OC(C)=O)c(OC)c2)NC(C)=O)cc1 |  | inactive
S=c1[nH]nc(-c2ccc(Cl)cc2)n1/N=C/C=C/c1ccco1 | 159% (active) | 
C=CCn1c(O)c(N=NC(=S)Nc2ccc(OC)c(Cl)c2)c2ccccc21 | 191% (active) | 
Cc1ccc(N=Cc2cc(Br)cc(Cl)c2O)cc1 | 201% (active) | 
CCCCN(CCCC)C(=S)N/N=C/c1c(C)[nH]n(-c2ccccc2)c1=O | 198% (active) | 
CCOc1cc(CNCCCN2CCOCC2)ccc1OCC(=O)NC(C)(C)C |  | inactive
CCC(O)C1CCN(Cc2cn(Cc3ccccc3)nc2-c2cc3ccccc3o2)CC1 (stereo not given) | 170% (active) | 
Cc1ccc(C(=O)COC(=O)COc2ccccc2C)cc1 |  | inactive
CCCN(Cc1ccccc1)C(=S)NC(=O)c1ccccc1[N+](=O)[O-] | 430% (active) | 
CC(=O)Nc1ccc(/C=N/N2C(=O)NC(C)(c3ccc(OC(F)F)cc3)C2=O)cc1 (stereo not given) | 219% (active) | 
Cc1cc(/C=C2\C(=N)N3N=C(C(C)C)SC3=NC2=O)c(C)n1Cc1ccccc1 |  | inactive
Cc1ccc(-c2c(=O)n(O)c3ccccc3[n+]2[O-])cc1 | 202% (active) | 
CCOc1ccc(N=Nc2ccc(O)c3ncccc23)cc1 |  | inactive
COc1cccc(C(=O)NNC(=O)C(=O)Nc2ccc(C)c(Cl)c2)c1 | 278% (active) | 
O=C(NC(=S)N(CCCCO)C1CCCCC1)c1sc2ccccc2c1Cl | 368% (active) | 

Structure (SMILES) | activation | outcome
O=C(NC(=S)N1CCc2ccccc21)c1ccccc1 | 308% (active) | 
S=c1[nH]nc(-c2ccc(Cl)cc2Cl)n1-c1ccc(Cl)cc1 | 154% (active) | 
CC(=O)c1ccc(N2CCN(C(=O)c3ccc(NC(=O)C4CCCO4)cc3)CC2)cc1 (stereo not given) |  | inactive
CCc1ccc(/C=C/C(=O)C2C(=O)c3ccccc3C2=O)cc1 | 284% (active) | 
Cc1ccc(-c2nc3ncccc3o2)cc1NC(=O)c1cccnc1 |  | inactive
O=C(COC(=O)C1CCC(=O)N1)Nc1ccc(Oc2ccccc2)cc1 (stereo not given) |  | inactive
Cc1ccc(C(=O)N/C(=C\c2ccc(-c3ccccc3[N+](=O)[O-])o2)C(=O)NCCCN2CCOCC2)cc1 |  | inactive
COc1ccc(CCN(C)C(=O)CSc2nnc(-c3ccco3)o2)cc1OC |  | inactive
Cc1sc2nc(C(C)C)nc(SCC(=O)NCc3ccco3)c2c1C | 276% (active) | 
Cc1ccc(/C(O)=C/C(=O)C(=O)NC23CC4CC(CC(C4)C2)C3)cc1 | 284% (active) | 
COc1ccc(CCN2CC(C(=O)Nc3ccc4c(c3)OCO4)CC2=O)cc1OC (stereo not given) | 156% (active) | 
Fc1ccccc1/C=N/NC(=S)Nc1ccc(Cl)cc1Cl |  | inactive
O=C(Nn1c(Cc2cccs2)nc2ccccc2c1=O)c1cccs1 |  | inactive
COc1ccccc1NC(=O)C(=O)NNC(=O)c1ccco1 | 240% (active) | 
Cc1c(N=Cc2cc(Br)cc(Br)c2O)cccc1C(=O)O |  | inactive
CC(=O)NC(NC(C)=O)c1ccc(N(C)C)cc1 |  | inactive
Cc1ccc(NC(=O)C(=O)NNC(=O)c2cccs2)cc1 | 337% (active) | 
O=C(COC(=O)c1cc(NS(=O)(=O)c2cccs2)ccc1O)Nc1cc(Cl)ccc1Cl |  | inactive
Cn1c(=O)c2c(SC3CCCC3)nc(C3CC3)nc2n(C)c1=O |  | inactive
O=C(NC(=S)Nc1ccccc1)c1cccs1 | 137% (active) | 

target: Potassium voltage-gated channel subfamily KQT member 1 (Homo sapiens) (UniProt P51787); experiment: enhancement of KCNQ1 channel thallium flux – FluxOR thallium flux, CHO cells, duplicates, confirmation (AID 493007); settings: KCNQ1 cell line, FluxOR thallium flux fluorescence, at 10 µM; stronger effect = higher value, % of reference activator effect, buffer zero;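 as to outcome: cells depolarized by a potassium plus thallium sulfate stimulus after compound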
Summary of the method: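 Material: CHO cells stably expressing the KCNQ1 potassium channel / Times: dye 90 min then compound 20 min, both at room temperature / Detection: kinetic thallium influx fluorescence with FluxOR dye, 10 s baseline, 110 s post-stimulus / Benchmarks: buffer-only wells as 0% and R-L3 activator as 100% / Replicates: each compound tested in duplicate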

Chain of Potassium voltage-gated channel subfamily KQT member 1 (Homo sapiens) (P51787 whole entry, looked up): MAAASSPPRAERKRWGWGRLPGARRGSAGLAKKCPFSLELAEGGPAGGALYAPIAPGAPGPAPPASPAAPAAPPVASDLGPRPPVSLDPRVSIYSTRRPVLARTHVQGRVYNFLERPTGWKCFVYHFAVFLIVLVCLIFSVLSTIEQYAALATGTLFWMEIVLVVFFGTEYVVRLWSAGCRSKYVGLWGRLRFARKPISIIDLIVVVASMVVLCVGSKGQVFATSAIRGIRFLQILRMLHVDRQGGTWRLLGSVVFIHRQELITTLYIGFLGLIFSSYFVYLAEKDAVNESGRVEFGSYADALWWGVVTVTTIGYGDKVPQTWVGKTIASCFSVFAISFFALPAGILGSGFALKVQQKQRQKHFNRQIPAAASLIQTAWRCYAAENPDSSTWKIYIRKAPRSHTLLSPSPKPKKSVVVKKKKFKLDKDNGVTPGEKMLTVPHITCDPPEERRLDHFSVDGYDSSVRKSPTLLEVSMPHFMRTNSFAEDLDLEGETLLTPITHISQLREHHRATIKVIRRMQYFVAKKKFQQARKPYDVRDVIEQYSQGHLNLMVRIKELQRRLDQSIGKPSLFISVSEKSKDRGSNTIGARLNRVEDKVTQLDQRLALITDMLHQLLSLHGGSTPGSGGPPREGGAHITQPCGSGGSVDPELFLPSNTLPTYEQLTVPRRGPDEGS

Structure (SMILES) | potentiation | outcome
CC(C)c1ccc(NC(=O)C2CC(=O)N=C(N)S2)cc1 (stereo not given) | 41.5% (active) | 
O=C(NC(=S)Nc1nc2ccccc2s1)c1ccco1 | 31% (active) | 
Cc1ccc(C2=CSC3=NS(=O)(=O)CCN23)cc1 |  | inactive
Cc1cc(Cl)ccc1OCC(=O)NNC(=O)C1CCCO1 (stereo not given) |  | inactive
Cc1cccc(C(=O)NC(=S)N(C)C2CCCCC2)c1 | 72.5% (active) | 
COc1ccc(NC(=O)/C(=C/c2ccc(OC(C)=O)c(OC)c2)NC(C)=O)cc1 |  | inactive
S=c1[nH]nc(-c2ccc(Cl)cc2)n1/N=C/C=C/c1ccco1 | 32% (active) | 
C=CCn1c(O)c(N=NC(=S)Nc2ccc(OC)c(Cl)c2)c2ccccc21 | 57% (active) | 
Cc1ccc(N=Cc2cc(Br)cc(Cl)c2O)cc1 | 19% (active) | 
CCCCN(CCCC)C(=S)N/N=C/c1c(C)[nH]n(-c2ccccc2)c1=O | 123% (active) | 
CCOc1cc(CNCCCN2CCOCC2)ccc1OCC(=O)NC(C)(C)C |  | inactive
CCC(O)C1CCN(Cc2cn(Cc3ccccc3)nc2-c2cc3ccccc3o2)CC1 (stereo not given) | 75% (active) | 
Cc1ccc(C(=O)COC(=O)COc2ccccc2C)cc1 |  | inactive
CCCN(Cc1ccccc1)C(=S)NC(=O)c1ccccc1[N+](=O)[O-] | 177% (active) | 
CC(=O)Nc1ccc(/C=N/N2C(=O)NC(C)(c3ccc(OC(F)F)cc3)C2=O)cc1 (stereo not given) | 100% (active) | 
Cc1cc(/C=C2\C(=N)N3N=C(C(C)C)SC3=NC2=O)c(C)n1Cc1ccccc1 |  | inactive
Cc1ccc(-c2c(=O)n(O)c3ccccc3[n+]2[O-])cc1 | 25% (active) | 
CCOc1ccc(N=Nc2ccc(O)c3ncccc23)cc1 | 17.5% (active) | 
COc1cccc(C(=O)NNC(=O)C(=O)Nc2ccc(C)c(Cl)c2)c1 | 99% (active) | 
O=C(NC(=S)N(CCCCO)C1CCCCC1)c1sc2ccccc2c1Cl | 192% (active) | 

Structure (SMILES) | potentiation | outcome
O=C(NC(=S)N1CCc2ccccc21)c1ccccc1 | 162% (active) | 
S=c1[nH]nc(-c2ccc(Cl)cc2Cl)n1-c1ccc(Cl)cc1 | 43% (active) | 
CC(=O)c1ccc(N2CCN(C(=O)c3ccc(NC(=O)C4CCCO4)cc3)CC2)cc1 (stereo not given) |  | inactive
CCc1ccc(/C=C/C(=O)C2C(=O)c3ccccc3C2=O)cc1 | 118% (active) | 
Cc1ccc(-c2nc3ncccc3o2)cc1NC(=O)c1cccnc1 |  | inactive
O=C(COC(=O)C1CCC(=O)N1)Nc1ccc(Oc2ccccc2)cc1 (stereo not given) |  | inactive
Cc1ccc(C(=O)N/C(=C\c2ccc(-c3ccccc3[N+](=O)[O-])o2)C(=O)NCCCN2CCOCC2)cc1 |  | inactive
COc1ccc(CCN(C)C(=O)CSc2nnc(-c3ccco3)o2)cc1OC |  | inactive
Cc1sc2nc(C(C)C)nc(SCC(=O)NCc3ccco3)c2c1C | 85.5% (active) | 
Cc1ccc(/C(O)=C/C(=O)C(=O)NC23CC4CC(CC(C4)C2)C3)cc1 | 167% (active) | 
COc1ccc(CCN2CC(C(=O)Nc3ccc4c(c3)OCO4)CC2=O)cc1OC (stereo not given) | 21% (active) | 
Fc1ccccc1/C=N/NC(=S)Nc1ccc(Cl)cc1Cl | 66.5% (active) | 
O=C(Nn1c(Cc2cccs2)nc2ccccc2c1=O)c1cccs1 |  | inactive
COc1ccccc1NC(=O)C(=O)NNC(=O)c1ccco1 | 62.5% (active) | 
Cc1c(N=Cc2cc(Br)cc(Br)c2O)cccc1C(=O)O | 42% (active) | 
CC(=O)NC(NC(C)=O)c1ccc(N(C)C)cc1 |  | inactive
Cc1ccc(NC(=O)C(=O)NNC(=O)c2cccs2)cc1 | 88.5% (active) | 
O=C(COC(=O)c1cc(NS(=O)(=O)c2cccs2)ccc1O)Nc1cc(Cl)ccc1Cl |  | inactive
Cn1c(=O)c2c(SC3CCCC3)nc(C3CC3)nc2n(C)c1=O |  | inactive
O=C(NC(=S)Nc1ccccc1)c1cccs1 |  | inactive
